Active and inactive are the calls of the source. The calls are words filed in the database; no cut-off is given here.
What was measured:
[1] = Drug level in mouse plasma at 5 mg/kg, ip administered as single dose measured at 1 hr post dose by liquid chromatography/tandem mass spectrometric analysis; format: ADME, organism-based
How it was run: (§1)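 Single ip dose of 5 mg/kg in 5% DMSO/7% Tween 80/3% EtOH in 0.9% saline, three mice per compound (six for one compound). At 1 h, plasma is separated by centrifugation and brain homogenized in acetonitrile. Both are quantified by LC-MS/MS, with brain corrected for 3% v/w blood. Brain/plasma ratio is reported as mean ± SEM.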

[2] = Stability in human liver microsomes assessed as compound remaining at 1.5 uM in presence of NADPH measured after 60 mins by liquid chromatography/tandem mass spectrometric analysis; format: ADME, microsome; details: read-out: Stability
How it was run: (§2)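 Pooled liver microsomes (0.5 mg/mL) are preincubated 5 min at 37 °C in 0.16 M KH2PO4 with 1 mM NADPH, then test compound is added at 1.5 μM. Aliquots are quenched with 4 volumes of acetonitrile at 0, 5, 10, 15, 30 and 60 min and analyzed by LC-MS/MS. Percent remaining at 5 or 60 min is given when t1/2 is outside the 5–60 min range. Controls: testosterone, dextromethorphan.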

[3] = Cytotoxicity against human CRL8155 cells assessed as growth inhibition after 48 hrs by Alamar blue assay; format: cell-based; details: for EC50: Homo sapiens, CRL8155, 48 h; for EC90: human, crl8155, 48 h
How it was run: (§3)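 CRL-8155 lymphoblasts or HepG2 hepatocellular carcinoma cells are exposed 48 h to serial compound dilutions in quadruplicate. Growth is read with Alamar Blue, and 50% and 90% inhibitory concentrations come from nonlinear regression. Quinacrine is the control.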

[4] = test system: HepG2; assay: Cytotoxicity against human HepG2 cells assessed as growth inhibition after 48 hrs by Alamar blue assay; format: cell-based; details: for EC50: Homo sapiens, HepG2, 48 h; for EC90: human, hepg2, 48 h; how it was run: as §3
[5] = Stability in mouse liver microsomes assessed as compound remaining at 1.5 uM in presence of NADPH measured after 60 mins by liquid chromatography/tandem mass spectrometric analysis; format: ADME, microsome; details: read-out: Stability; how it was run: as §2
[6] = Selectivity index, ratio of EC50 for human HepG2 cells to EC50 for Trypanosoma brucei brucei BF427; format: toxicity; details: read-out: Ratio EC50
[7] = AUC (0 to infinity) in mouse at 50 mg/kg, po administered as single dose via gavage as 7% Tween 80/3% EtOH/5% DMSO formulation by liquid chromatography/tandem mass spectrometric analysis; format: ADME, organism-based; parameters: dose 50 mg/kg, route oral, time infinity; details: in vivo
How it was run: (§4)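 Single oral gavage dose of 50 mg/kg to groups of three mice, vehicle as in the line. Tail blood of 40 μL is taken into heparinized capillaries at time points out to as much as 32 h. It is spotted on dried-blood cards and quantified by LC-MS/MS. Values are means ± SEM of three mice.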

[8] = Drug level in mouse brain at 5 mg/kg, ip administered as single dose measured at 1 hr post dose by liquid chromatography/tandem mass spectrometric analysis; format: ADME, organism-based; details: read-out: Drug uptake; how it was run: as §1
[9] = test system: Trypanosoma brucei brucei; assay: Antitrypanosomal activity against Trypanosoma brucei brucei BF427 assessed as growth inhibition measured after 48 hrs by Alamar blue assay; format: functional; details: BF427, 48 h
How it was run: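 Bloodstream-form parasites in HMI-9 medium are exposed to serial compound dilutions in triplicate. Viability is read with Alamar Blue at 48 h. EC50 and EC90 come from nonlinear regression. Pentamidine isethionate is the control.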

[10] = Selectivity index, ratio of EC50 for human CRL8155 cells to EC50 for Trypanosoma brucei brucei BF427; format: toxicity; details: read-out: Ratio EC50
[11] = Ratio of drug level in brain to plasma in mouse at 5 mg/kg, ip administered as single dose measured at 1 hr post dose by liquid chromatography/tandem mass spectrometric analysis; format: ADME, organism-based; how it was run: as §1
[12] = Stability in mouse liver microsomes assessed as compound remaining at 1.5 uM in presence of NADPH measured after 5 mins by liquid chromatography/tandem mass spectrometric analysis; format: ADME, microsome; details: read-out: Stability
[13] = test system: Liver; assay: Half life in mouse liver microsomes at 1.5 uM in presence of NADPH by liquid chromatography/tandem mass spectrometric analysis; format: ADME, microsome
[14] = test system: Liver; assay: Half life in human liver microsomes at 1.5 uM in presence of NADPH by liquid chromatography/tandem mass spectrometric analysis; format: ADME, microsome
[15] = Stability in human liver microsomes assessed as compound remaining at 1.5 uM in presence of NADPH measured after 5 mins by liquid chromatography/tandem mass spectrometric analysis; format: ADME, microsome; details: read-out: Stability; how it was run: as §2
[16] = Cmax in mouse at 50 mg/kg, po administered as single dose via gavage as 7% Tween 80/3% EtOH/5% DMSO formulation by liquid chromatography/tandem mass spectrometric analysis; format: ADME, organism-based; parameters: dose 50 mg/kg, route oral; details: in vivo; how it was run: as §4
[17] = test system: Trypanosoma brucei brucei; assay: Anti-parasitic activity against Trypanosoma brucei brucei TREU667 infected in mouse assessed as reduction in parasitemia at 10 mg/kg, ip bid administered on day 21 to 30 post infection measured on day 180 by microscopic method; format: functional, organism-based

Compound | concentration at 1 h [1] [µM] | remaining at 1 h, 1.5 µM [2] [%] | EC50 [3] [µM] | EC90 [3] [µM] | EC50 [4] [µM] | EC90 [4] [µM] | remaining at 1 h, 1.5 µM [5] [%] | selectivity ratio [6] | AUC(0-inf) [7] [µM·h] | concentration at 1 h [8] [µM] | EC50 [9] [µM] | EC90 [9] [µM] | selectivity ratio [10] | BPR [11] | remaining at 5 min, 1.5 µM [12] [%] | t1/2 [13] [min] | t1/2 [14] [min] | remaining at 5 min, 1.5 µM [15] [%] | Cmax [16] [µM] | Activity [17]
O=C(Nc1ccc2sc(-c3ccc(F)c(F)c3)nc2c1)N1C[C@@H](F)[C@H](F)C1 | 2.19 | 96 | 27.1 | > 50 | > 50 | > 50 | 67 | > 439 | 225 | 16.2 | 0.114 | 0.747 | > 238 | 7.71 | – | – | – | – | – | –
O=C(NCCc1nc(-c2ccc(F)c(F)c2)cs1)N1CCCCC1 | – | – | – | – | – | – | – | – | – | – | – | – | – | – | 0 | < 5 | < 5 | 22 | – | –
O=C(Nc1ccc2sc(-c3ccc(F)c(F)c3)nc2c1)N1CCC(F)C1 (centres undefined) | 3.26 | 99 | > 50 | – | > 50 | > 50 | 52 | > 963 | 108 | 5.48 | 0.0519 | 0.0919 | > 963 | 2.11 | – | > 60 | > 60 | – | 10 | –
Cl.S=C(NCCc1nc(-c2ccccc2)cs1)N1CCCCC1 | 2 | – | > 50 | > 50 | > 50 | > 50 | – | > 2060 | – | 0.187 | 0.0243 | 0.0424 | > 2060 | 0.089 | 1.8 | < 5 | 8.2 | – | – | –
O=C(Nc1ccc2sc(-c3ccc(F)c(F)c3)nc2c1)N1CCCC1 | 2.61 | 66 | 33.9 | > 50 | > 50 | > 50 | – | > 545 | 7.39 | 4.25 | 0.0918 | 0.181 | 369 | – | – | 14 | – | – | – | –
O=C(N/C=C/c1nc(-c2cccc(F)c2)cs1)N1CCCCC1 | – | – | > 50 | > 50 | > 50 | > 50 | – | > 529 | – | – | 0.0946 | 0.216 | > 529 | – | – | 13 | < 5 | 28 | – | –
O=C(NCCc1nc(-c2ccc(F)cc2F)cs1)N1CCCCC1 | – | – | – | – | – | – | – | – | – | – | – | – | – | – | 0 | < 5 | < 5 | 46 | – | –
CC1CCCCN1C(=O)NCCc1nc(-c2cccc(F)c2)cs1 (centres undefined) | – | – | > 50 | > 50 | > 50 | > 50 | – | > 1350 | – | – | 0.037 | 0.0586 | > 1350 | – | 21 | < 5 | < 5 | 3.9 | – | –
N=C(N)c1ccc(/N=N/Nc2ccc(C(=N)N)cc2)cc1 | – | – | – | – | – | – | – | – | – | – | – | – | – | – | – | – | – | – | – | inactive
